Compound activity as filed in PubChem.
Sampled rows, rich in hits. Any-hit rate of the full collection: about 1.7%.
SUMO1-SIM PPI: modulators of human SUMO1-mediated protein-protein interactions; P63165; SUMO1 binding to a labelled peptide, TR-FRET, 1 h; inhibition, % at 20 µM; 0.33% of 360,000 active; AID 602429; in the data active = inhibition above about 37%
Target sequence (P63165 whole entry, looked up): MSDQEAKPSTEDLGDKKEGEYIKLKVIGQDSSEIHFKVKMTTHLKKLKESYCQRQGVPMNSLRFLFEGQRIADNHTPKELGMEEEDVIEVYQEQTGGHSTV
LMPTP block: LMPTP (human) inhibition; P24666; recombinant LMPTP-A, OMFP fluorogenic substrate, fluorescence intensity; inhibition, % at 20 µM; 0.22% of 360,000 active; AID 651560;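 active = compounds that cut the enzyme signal by at least half of the control window in the single-dose screen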;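 also: plate controls were DMSO wells with enzyme plus substrate for no effect and substrate without enzyme for full effect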
Target sequence (P24666 whole entry, looked up): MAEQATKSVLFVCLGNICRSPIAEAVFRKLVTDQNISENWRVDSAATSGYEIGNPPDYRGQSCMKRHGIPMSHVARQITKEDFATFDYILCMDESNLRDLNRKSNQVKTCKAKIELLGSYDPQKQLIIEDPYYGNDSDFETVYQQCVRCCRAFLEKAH
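Test system: LMPTP-A, protein tyrosine phosphatase of low molecular weight; Input: 0.625 nM enzyme; Incubation: 50 min dark incubation at room temperature; Signal: endpoint fluorescence intensity from OMFP dephosphorylation; Read-out basis: % inhibition versus control wells.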
STEP inh: blocks human striatal-enriched tyrosine phosphatase; inhibition, % at 20 µM; 0.25% of 360,000 active; recombinant STEP, OMFP fluorogenic substrate, fluorescence; P54829;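 active = inhibition at 20 µM, scaled per plate between control wells, above about 37%, limit read from the data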;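 also: 0% = DMSO with enzyme and substrate and 100% = substrate only without enzyme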
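Also added – OMFP at 25 µM · Test system – STEP tyrosine phosphatase · Technique – FITC-channel fluorescence of OMFP product · Schedule – 20 min at room temperature, dark · Evaluation – control-normalized % inhibition with plate pattern correction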
DNMT1 inh: blocks human DNA methyltransferase DNMT1; P26358; DNMT1 molecular beacon, Hinp1I cleavage, fluorescence; inhibition (reported as % activation of signal), % at 10 µM; 0.83% of 360,000 active; in the data active = inhibition above about 50%
Scp-1 inhibitor: Scp-1 (human) phosphatase inhibition | inhibition, % at 20 µM | 0.88% of 340,000 active | Recombinant Scp1, phosphopeptide, malachite green phosphate absorbance | Q9GZU7;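 active = inhibition above about 50% at 20 µM, limit read from the data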;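 also: plate controls were DMSO wells with enzyme for no effect and wells lacking enzyme for full effect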
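Test system: SCP-1 phosphatase catalytic domain, residues 76-261 | Compound dosing: One concentration, 20 µM, with 1.0% DMSO | Schedule: 45 min room-temperature reaction, 5 min colour, 30 min stabiliser | Detection: Absorbance at 630 nm | Read-out basis: % inhibition of SCP-1 phosphate liberation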
Casp6 inh: blocks human caspase-6 cleavage activity | P55212 | purified caspase-6, Z-VEID-R110 cleavage fluorescence | inhibition, % at 12.5 µM | 0.53% of 350,000 active | AID 686996;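 active = mean inhibition across replicates at least about 35%, with every replicate also reaching that limit, limit read from the data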;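 also: 0% = median of neutral control wells and 100% = no fluorescence left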
Target sequence (P55212 24-179 limits assumed): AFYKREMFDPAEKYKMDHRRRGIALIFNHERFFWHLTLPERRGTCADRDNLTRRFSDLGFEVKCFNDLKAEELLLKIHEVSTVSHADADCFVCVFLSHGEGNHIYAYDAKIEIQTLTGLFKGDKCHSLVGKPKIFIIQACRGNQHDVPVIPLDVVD
Target sequence (P55212 194-293 limits assumed): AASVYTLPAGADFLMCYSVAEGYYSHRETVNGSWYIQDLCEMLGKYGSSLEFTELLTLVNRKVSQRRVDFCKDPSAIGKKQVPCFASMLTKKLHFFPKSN
Scp1 confirm: Scp-1 (human) inhibition, single-dose confirmed | AID 540281 | recombinant SCP-1 catalytic domain, phosphate release, malachite green absorbance | 61% of 2,500 active | shares compounds with Scp-1 inhibitor | inhibition, % at 20 µM;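 also: plate controls were DMSO with enzyme for no effect and buffer wells lacking enzyme for full effect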
Scp-1 MG ctr: interferes with malachite green readout, flagging false Scp-1 hits. shares compounds with Scp-1 inhibitor. Colorimetric interference counterscreen, malachite green absorbance 630 nm. apparent inhibition (interference), % at 20 µM. 2,500 tested, under 10 active;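 also: compounds added after enzyme reaction finished so only phosphate colour detection is probed; plate controls were DMSO wells with completed Scp-1 reaction for no effect and substrate wells lacking enzyme for full effect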
Scp1 DSF: binds human Scp-1, shifting its melting temperature. Recombinant SCP1, Sypro Orange thermal shift Tm. 25% of 1,500 active. shares compounds with Scp-1 inhibitor. thermal shift relative to vanadate control, % at 40 µM;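 active = substances whose mean melting-temperature shift, as a percentage of the reference inhibitor's shift, reaches about 5.3%, limit read from the data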;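 also: 0% = Tm of DMSO wells and 100% = Tm with sodium orthovanadate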
DNMT1 inh conf: DNMT1 inhibition confirmation, single concentration; shares compounds with DNMT1 inh; 8% of 2,300 active; AID 602385; DNMT1 molecular beacon HinP1I cleavage, fluorescence; inhibition, % at 10 µM;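 active = average inhibition of at least 30% in the single-concentration confirmation test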
DNMT1 interf: shows spectral interference in the DNMT1 beacon assay; shares compounds with DNMT1 inh; DNMT1 molecular beacon spectral interference counterscreen, fluorescence 485/520; activation (fluorescence interference), % at 10 µM; 1% of 2,300 active; AID 602387;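 active = activation of at least 30% at 10 µM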;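 also: DNMT1 catalytic domain with a HinP1I cleavage step and a FAM/dabcyl DNA beacon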
Active calls of the source: *; . = no result given.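 The calls were made as follows, unless noted: active = inhibition of at least 30% at 20 µM; inactive = the rest.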

SMILES	SUMO1-SIM PPI	LMPTP block	STEP inh	DNMT1 inh	Scp-1 inhibitor	Casp6 inh	Scp1 confirm	Scp-1 MG ctr	Scp1 DSF	DNMT1 inh conf	DNMT1 interf
C=CCSc1nnc(NC(=O)CSc2nc3ccccc3[nH]2)s1	6	1	5	21	23	.	.	.	.	.	.
O=C(COC(=O)/C=C/c1ccco1)Nc1ncc(C(F)(F)F)cc1Cl	-2	13	33	71*	76*	53*	56*	-15	6.1*	18	3
COc1ccc(NC(=O)N2CCCCN3[C@H](CO)[C@@H](c4ccc(C#Cc5ccccc5)cc4)[C@@H]3C2)cc1	.	.	.	.	.	-1	.	.	.	.	.
Cc1[nH]n(-c2ccccc2)c(=O)c1CCO	-3	0	-1	1	3	-6	.	.	.	.	.
COc1ccccc1NCCC(=O)OCC(=O)NCc1ccco1	5	22	4	51*	75*	.	64*	-9	-1	17	-2
COc1ccc2c(c1)C(=NNC(=O)c1ccccn1)c1cc(OC)ccc1-2	10	29	31	88*	81*	.	62*	-13	0	2	-3
O=C(COC(=O)c1cccc(Br)c1)NCc1ccco1	7	13	1	87*	56*	65*	53*	-13	1	2	4
CC(C)OC(=O)CSc1ncnc2c1cnn2-c1ccccc1	0	-1	-2	-3	-2	3	.	.	.	.	.
CCOc1ccc(C(C)=O)cc1N1C(=O)C2C3C=CC(C3)C2C1=O (stereo not given)	2	-1	4	70*	56*	28	31*	-20	-7	4	1
NCCCC(=O)O	1	-1	-4	2	-6	-7	.	.	.	.	.
Cc1ccc(S(=O)(=O)/N=C2/NC(=O)/C(=C/c3ccc(Br)o3)S2)cc1	27	3	8	85*	56*	.	54*	-28	14*	8	-1
Cc1cccc(C)c1NC(=O)C(C1CC1)n1c(=O)c(-c2ccccc2)nc2ccccc21 (stereo not given)	-8	0	.	.	.	2	.	.	.	.	.
CN(/N=C/c1ccncc1)C1=NCCN1	-4	-2	1	-1	85*	-3	-3	-11	.	.	.
O=C(CSc1nc2cc(Cl)ccc2s1)NC(=O)NCc1ccco1	1	4	2	54*	80*	.	53*	-8	3	6	3
O=S(=O)(NCC[C@H]1CC[C@@H](NS(=O)(=O)c2ccccc2Cl)[C@H](CO)O1)c1ccc(F)cc1	.	.	.	.	.	1	.	.	.	.	.
Cc1cc(/C=C\c2nc(O)c([N+](=O)[O-])c(=O)[nH]2)c(C)n1-c1ccccc1	18	14	9	74*	68*	61*	71*	-7	4	7	4
O=C(C=C1SCCS1)/C=C/c1ccco1	2	34	6	88*	76*	.	52*	-20	-8	3	-2
Cc1cccc(C(=O)OCC(=O)NCc2cccs2)c1	1	-2	-1	2	-1	-1	.	.	.	.	.
Cc1ccc(NC(=O)COc2coc(CN3CCc4ccccc43)cc2=O)cc1Cl	6	19	4	59*	59*	5	55*	-25	2	1	3
CCCCN(C(=O)Cn1ncc(Cl)c(Cl)c1=O)c1c(N)n(CC(C)C)c(=O)[nH]c1=O	1	26	2	61*	82*	4	76*	-4	6.2*	20	4
COCCNC(=O)Cn1nc(-c2ccccc2F)ccc1=O	-6	-1	0	2	-5	0	.	.	.	.	.
CCCCCCCCn1c2c(c(=N)c3ccccc31)CCC2	-4	6	10	5	-3	34	.	.	.	.	.
O=C1NC(=Nc2ccc(Cl)cc2)/C(=C/c2ccco2)S1	10	38	61*	77*	93*	7	80*	-8	7.8*	11	2
COc1ccc(C(CC(=O)N2CCCC(C)C2)c2c(OC)cc(OC)c3c(-c4ccccc4)cc(=O)oc23)cc1 (stereo not given)	8	15	3	89*	58*	0	62*	-14	-9	1	-5
C=CCn1c(COc2ccc(F)cc2)nnc1SCC(=O)NC(=O)NCc1ccco1	3	15	4	74*	61*	.	56*	-10	-16	7	3
SMILES	SUMO1-SIM PPI	LMPTP block	STEP inh	DNMT1 inh	Scp-1 inhibitor	Casp6 inh	Scp1 confirm	Scp-1 MG ctr	Scp1 DSF	DNMT1 inh conf	DNMT1 interf
Brc1ccccc1-c1ccccc1	5	0	0	-1	-6	-1	.	.	.	.	.
O=C(COC(=O)/C=C/c1ccco1)NCc1ccco1	-3	8	12	52*	72*	60*	82*	5	1	2	4
O=C(NNC(=O)c1ccc(Cl)cc1Cl)c1ccc2ccccc2c1	-8	11	10	13	50	-1	-5	-9	.	.	.
CO[C@H]1CN(C)C(=O)c2ccc(NC(=O)C3CC3)cc2OC[C@@H](C)N(C(=O)Cc2ccccn2)C[C@@H]1C	.	.	.	.	.	1	.	.	.	.	.
C[C@H]1CN(Cc2ccccc2)C(=O)[C@@H]1CC(=O)Nc1ccccc1	5	21	-2	1	.	-2	.	.	.	.	.
O=C(NC1CCC(O)CC1)c1cc(-c2ccco2)nc2ccccc12 (stereo not given)	0	10	2	57*	51*	32	57*	-13	5	13	3
